Experimental data published in publication PMC5453640 (Journal of medicinal chemistry, 2017).
Entries after “also recorded” stand apart in the source; their conditions may differ.

How the values were obtained:
wild-type CFTR [1] = target: T1, wild-type CFTR (Homo sapiens, UniProt P13569); assay: cell-based plate reader assay of CFTR function; conditions: for CFTR activation potency of synthesized analogs, comparison in words: Charts 1-3; for CFTR activation potency of commercial analogs, SAR summary in words: commercially available analogs of 1, Supporting Information Table 1
TMEM16A = TMEM16A plate reader assay in FRT cells expressing YFP; type: cell-based; conditions: 10 μM
Outline: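 FRT cells stably coexpressing TMEM16A and YFP-H148Q halide sensor, test compound at 10 μM. Activation was tested by iodide addition and inhibition by iodide plus ATP. Assay run like the CFTR plate assay: 2 s baseline, then 12 s after rapid iodide addition. The initial iodide influx rate from YFP quenching was taken as channel function. Representative of two to four experiment sets.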

wild-type CFTR [2] = target: T1, wild-type CFTR; assay: short-circuit current measurement in CFTR-expressing FRT cells; type: cell-based; conditions: compared with maximal concentration of forskolin
Outline: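 FRT cells expressing human wild-type CFTR on inserts in Ussing chambers. Basolateral HCO3−-buffered and apical half-Cl− solutions; basolateral membrane permeabilized with 250 μg/mL amphotericin B. Gassed with 95% O2/5% CO2 at 37 °C under voltage clamp. Sequence: low forskolin, cumulative test compound, maximal forskolin, then 10 μM CFTRinh-172. EC50 from concentration–response, n = 3.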

[3] = tested on: cellular cAMP in FRT cells; assay: cAMP immunoassay in FRT cells; type: cell-based, rat; conditions: 10 μM, 10 min, without or with 90 nM forskolin
FRT cells = assay: Alamar Blue cytotoxicity assay; type: cell-based, rat; conditions: 10 μM, 8 h
[4] = tested on: non-TMEM16A calcium-activated chloride channel (CaCC) in HT-29 cells; assay: non-TMEM16A CaCC plate reader assay in HT-29 cells expressing YFP; type: cell-based; conditions: 10 μM
Outline: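 HT-29 cells expressing cytoplasmic YFP halide sensor, test compound at 10 μM. Activation was tested by iodide addition and inhibition by iodide plus ATP, reading YFP fluorescence quenching from iodide influx. The initial rate of iodide influx was computed as a linear measure of non-TMEM16A CaCC function. Representative of two to four experiment sets.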

[5] = tested on: tear fluid secretion in mice; conditions: cited from earlier work
[6] = type: in vitro ADME; conditions: 5 μM, rat hepatic microsomes, NADPH
[7] = tested on: tear volume in CF mice lacking functional CFTR; assay: tear fluid volume after single ocular delivery, CF mice; type: in vivo, mouse; conditions: single ocular delivery 250 pmol
[8] = tested on: tear volume in wild-type mice; assay: tear fluid volume after single ocular delivery, wild-type mice; type: in vivo, mouse
CFTR in HBE cells = CFTR in HBE cells (Homo sapiens, UniProt P13569); assay: CFTR activation in HBE cells by short-circuit current; type: cell-based
[9] = tested on: cytoplasmic calcium in FRT cells; assay: cytoplasmic calcium by Fluo-4 fluorescence in FRT cells; type: cell-based, rat; conditions: 10 μM, 5 min pretreatment

T1 sequence (P13569 whole entry): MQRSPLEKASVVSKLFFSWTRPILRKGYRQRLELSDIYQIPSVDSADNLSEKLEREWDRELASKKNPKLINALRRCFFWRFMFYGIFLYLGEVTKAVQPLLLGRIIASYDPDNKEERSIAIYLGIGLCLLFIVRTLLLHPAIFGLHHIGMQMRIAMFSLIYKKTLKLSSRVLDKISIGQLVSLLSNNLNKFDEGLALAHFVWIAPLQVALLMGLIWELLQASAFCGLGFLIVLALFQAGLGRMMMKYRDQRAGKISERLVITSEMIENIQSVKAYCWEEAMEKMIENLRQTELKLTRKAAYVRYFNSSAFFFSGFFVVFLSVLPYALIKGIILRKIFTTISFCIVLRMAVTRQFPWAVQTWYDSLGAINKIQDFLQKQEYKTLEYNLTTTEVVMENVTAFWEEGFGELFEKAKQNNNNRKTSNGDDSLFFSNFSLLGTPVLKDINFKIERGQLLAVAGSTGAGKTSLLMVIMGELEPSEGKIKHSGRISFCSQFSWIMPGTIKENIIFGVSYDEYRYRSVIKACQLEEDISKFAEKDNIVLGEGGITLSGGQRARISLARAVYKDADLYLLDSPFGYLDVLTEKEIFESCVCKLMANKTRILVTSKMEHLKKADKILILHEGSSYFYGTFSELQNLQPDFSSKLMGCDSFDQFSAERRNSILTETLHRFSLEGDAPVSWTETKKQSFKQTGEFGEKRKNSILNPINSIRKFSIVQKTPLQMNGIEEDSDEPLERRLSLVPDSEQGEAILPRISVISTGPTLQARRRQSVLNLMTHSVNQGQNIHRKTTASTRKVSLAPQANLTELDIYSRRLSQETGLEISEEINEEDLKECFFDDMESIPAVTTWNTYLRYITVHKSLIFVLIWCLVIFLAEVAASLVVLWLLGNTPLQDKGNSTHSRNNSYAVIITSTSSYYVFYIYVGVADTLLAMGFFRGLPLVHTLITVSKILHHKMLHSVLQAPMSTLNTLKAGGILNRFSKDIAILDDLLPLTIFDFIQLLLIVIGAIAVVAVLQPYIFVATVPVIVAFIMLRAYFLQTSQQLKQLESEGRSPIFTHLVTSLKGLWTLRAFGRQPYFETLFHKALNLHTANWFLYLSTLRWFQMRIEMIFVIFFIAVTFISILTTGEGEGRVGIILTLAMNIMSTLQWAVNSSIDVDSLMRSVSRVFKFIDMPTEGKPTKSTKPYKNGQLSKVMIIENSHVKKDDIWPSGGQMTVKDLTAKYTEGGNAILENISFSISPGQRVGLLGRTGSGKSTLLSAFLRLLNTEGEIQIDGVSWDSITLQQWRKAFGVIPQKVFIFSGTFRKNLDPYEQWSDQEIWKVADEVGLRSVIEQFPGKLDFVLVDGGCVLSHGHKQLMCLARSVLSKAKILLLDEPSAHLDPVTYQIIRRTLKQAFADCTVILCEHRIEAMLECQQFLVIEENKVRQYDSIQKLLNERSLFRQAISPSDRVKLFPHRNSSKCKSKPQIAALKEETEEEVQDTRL
Chain of CFTR in HBE cells (P13569 whole entry): as above

CCN(CC)c1nc(Nc2ccc3cn[nH]c3c2)nc(OC(C(F)(F)F)C(F)(F)F)n1 [6h]
CFTR activation potency of synthesized analogs, comparison in words (wild-type CFTR [1]): less potent than 1
fold more potent than regioisomer 6i (wild-type CFTR [1]; EC50 ratio, Chart 2): ~ 3 fold

CCN(CC)c1nc(Nc2ccc3ncoc3c2)nc(OC(C(F)(F)F)C(F)(F)F)n1 [6j]
CFTR activation potency of synthesized analogs, comparison in words (wild-type CFTR [1]): greater potency than 1

CCN(CC)c1nc(Nc2ccc3ncsc3c2)nc(OC(C(F)(F)F)C(F)(F)F)n1 [6k]
inhibition or activation of CaCC in TMEM16A-expressing FRT cells (TMEM16A): neither inhibited nor activated
CFTR activation potency of synthesized analogs, comparison in words (wild-type CFTR [1]): significantly greater potency than 1
fold increase in potency over benzoxazole 6j (wild-type CFTR [1]; EC50 ratio, Chart 2): ~ 3 fold
extent of CFTR activation (short-circuit current) (wild-type CFTR [2]): full CFTR activation
elevation of cellular cAMP [3]: did not elevate cellular cAMP
cytotoxicity (Alamar Blue) (FRT cells): did not produce significant toxicity
inhibition or activation of CaCC in HT-29 cells [4]: neither inhibited nor activated

CNc1nc(Nc2ccc(C(C)=O)cc2)nc(OC(C(F)(F)F)C(F)(F)F)n1 [K001]
CFTR activation potency of commercial analogs, SAR summary in words (wild-type CFTR [1]): reduced activity

CCC(C)Nc1nc(Nc2ccc([N+](=O)[O-])cc2)nc(OC(C(F)(F)F)C(F)(F)F)n1 (stereo not drawn) [K056]
CFTR activation potency of commercial analogs, SAR summary in words (wild-type CFTR [1]): reduced potency

CCN(CC)c1nc(Nc2ccc3[nH]ncc3c2)nc(OC(C(F)(F)F)C(F)(F)F)n1 [6i]
CFTR activation potency of synthesized analogs, comparison in words (wild-type CFTR [1]): less potent than 1

CNc1nc(Nc2ccc([N+](=O)[O-])cc2)nc(OCC(F)(F)C(F)F)n1 [K032]
CFTR activation potency of commercial analogs, SAR summary in words (wild-type CFTR [1]): best potency

CCN(CC)c1nc(Nc2ccccc2)nc(OC(C(F)(F)F)C(F)(F)F)n1 [compound 1, N,N-Diethyl-6-[(1,1,1,3,3,3-hexafluoropropan-2-yl)oxy]-N′-phenyl-1,3,5-triazine-2,4-diamine]
CFTR activation potency of synthesized analogs, comparison in words (wild-type CFTR [1]): more potent than tetrafluoropropanol (7a)
CFTR activation potency of commercial analogs, SAR summary in words (wild-type CFTR [1]): best potency
tear fluid secretion after topical delivery [5]: increased tear fluid secretion in mice; also recorded: increased tear fluid secretion after topical delivery
metabolic stability in hepatic microsomes, in words [6]: metabolized rapidly

C=CCNc1nc(Nc2cccc([N+](=O)[O-])c2)nc(OC(C(F)(F)F)C(F)(F)F)n1 [K059]
CFTR activation potency of commercial analogs, SAR summary in words (wild-type CFTR [1]): best potency

FC(F)(F)COc1nc(Nc2ccc(OC(F)(F)F)cc2)nc(NC2CC2)n1 [K079]
CFTR activation potency of commercial analogs, SAR summary in words (wild-type CFTR [1]): reduced activity

CC(C)(C)Nc1nc(Nc2ccc(OC(F)(F)Cl)cc2)nc(OCC(F)(F)F)n1 [K029]
CFTR activation potency of commercial analogs, SAR summary in words (wild-type CFTR [1]): reduced potency

CCN(CC)c1nc(Nc2cccc([N+](=O)[O-])c2)nc(OC(C(F)(F)F)C(F)(F)F)n1 [6d]
CFTR activation potency of synthesized analogs, comparison in words (wild-type CFTR [1]): comparable or slightly better potency than non-substituted aniline (1)

CCN(CC)c1nc(Nc2cccc(C(=O)O)c2)nc(OC(C(F)(F)F)C(F)(F)F)n1 [6a]
CFTR activation potency of synthesized analogs, comparison in words (wild-type CFTR [1]): comparable or slightly better potency than non-substituted aniline (1)

CNc1nc(Nc2ccccc2)nc(OCC(F)(F)C(F)F)n1 [compound 12, N-Methyl-N′-phenyl-6-(2,2,3,3-tetrafluoropropoxy)-1,3,5-triazine-2,4-diamine]
inhibition or activation of CaCC in TMEM16A-expressing FRT cells (TMEM16A): neither inhibited nor activated
fold better EC50 than diethylamine analog 6a (wild-type CFTR [1]; EC50 ratio, Chart 3): ~ 50 fold
fold more potent than hexafluoropropanol analog 11 (wild-type CFTR [1]; EC50 ratio, Chart 3): ~ 3 fold
effect on tear volume in CF mice [7]: without effect; also recorded: did not increase tear volume
duration of sustained in vivo efficacy in increasing tear volume ([8]; mice, dose not given): at least 8 h
time over which tear volume returned to baseline ([8]; wild-type mice, single topical dose 100 μM (250 pmol)): 12 to 24 h
duration of sustained increase in tear volume ([8]; wild-type mice, single topical dose 100 μM (250 pmol) in 2.5 μL): 8 h
duration of sustained effect on tear volume ([8]; wild-type mice, single topical dose down to 25 pmol): 8 h
time of maximal tear volume ([8]; wild-type mice, single topical doses down to 25 pmol): 1 to 3 h
extent of CFTR activation (short-circuit current) (wild-type CFTR [2]): fully activated CFTR chloride conductance; also recorded: full CFTR activation
CFTR activation in HBE cells after forskolin (CFTR in HBE cells; 0.1 μM compound, after 100 nM forskolin): fully activated CFTR
CFTR activation in HBE cells without forskolin (CFTR in HBE cells; absence of basal CFTR phosphorylation produced by forskolin): did not activate CFTR
elevation of cellular cAMP [3]: without causing cAMP or calcium elevation; also recorded: did not elevate cellular cAMP
increase of cytoplasmic calcium [9]: without causing cAMP or calcium elevation
cytotoxicity (Alamar Blue) (FRT cells): did not produce significant toxicity
inhibition or activation of CaCC in HT-29 cells [4]: neither inhibited nor activated

CCN(CC)c1nc(Nc2cccc(Cl)c2)nc(OC(C(F)(F)F)C(F)(F)F)n1 [6c]
CFTR activation potency of synthesized analogs, comparison in words (wild-type CFTR [1]): significantly reduced potency

CCN(CC)c1nc(Nc2cccc(F)c2)nc(OC(C(F)(F)F)C(F)(F)F)n1 [6b]
CFTR activation potency of synthesized analogs, comparison in words (wild-type CFTR [1]): comparable or slightly better potency than non-substituted aniline (1)

COc1nc(Nc2ccc([N+](=O)[O-])cc2)nc(OC)n1 [K023]
CFTR activation potency of commercial analogs, SAR summary in words (wild-type CFTR [1]): greatly reduced potency
